What was measured:
[1] = melting temperature; fluorescence melt of hairpins on a sequencing array, two-state fit, raised by 9.35 °C to match UV melts; details: sodium 0.088 M
Summary of the method: (§1)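 Folding enthalpy and melting temperature were estimated with bootstrapped two-state fits and combined across four replicates by inverse-variance weighting, with fitted temperatures raised by 9.35 °C to match UV melts. The data were Cy3 fluorescence of library hairpins, with annealed Cy3 and quencher oligos, on a sequenced MiSeq flow cell in 50 mM Na-HEPES pH 8.0, 25 mM NaCl, imaged in 2.5 °C steps up to 60 °C and normalised to pre-quench Cy3 and control constructs.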

[2] = folding enthalpy; higher = less favourable; fluorescence melt of hairpins on a sequencing array, two-state fit; details: sodium 0.088 M
Summary of the method: as §1

| Sequence | Tm [1] [°C] | folding enthalpy [2] [kcal/mol] |
| --- | --- | --- |
| GGAAGCGAAAGCTAGTCC ((((((....)))..))) | 25.8 | -9.98 |
| GGTTTCGAAAGAAGACC ((((((....))).))) | 36.8 | -19.5 |
| GCTCAGCGAAAGCATAGC (((..((....))..))) | 38.5 | -16 |
| GATGCCGAAAGGCCGATC ((((((....)))..))) | 25.2 | -10.3 |
| GGTAAACGAAAGTTAACC (((.(((....))).))) | 43.2 | -30.5 |
| GATCCTTGTTAGGATC ((((((....)))))) | 52.8 | -34.8 |
| GACAGAGGAAACTCTGTC (((((((....))))))) | 60.6 | -41.3 |
| GATCATCGAGATGATC ((((((....)))))) | 54.2 | -45.2 |
| GATCCGTGAACGGATC ((((((....)))))) | 60.5 | -33.1 |
| GGGCGAGGAAACCCGCCC (((((.(....).))))) | 64.5 | -34.7 |
| GATCTATTGCTAGATC ((((((....)))))) | 40.5 | -32.8 |
| GGGGTGACGAAAGTCCCC (((..(((....)))))) | 56 | -31.8 |
| GTCCGACCGAAAGGTGAC (((..(((....)))))) | 36.6 | -16.6 |
| GTCGACGGAAACGTTGGC (.(.(((....))).).) | 46.2 | -24.6 |
| GGGCCTGGAAACAAGCCC ((((.((....)).)))) | 47.4 | -33.3 |
| GCACCGCGAAAGCGCCGC ((..(((....)))..)) | 36.1 | -8.78 |
| GATCGGGACCCGATC ((((((...)))))) | 56.9 | -41.2 |
| GTTGTGCGAAAGCAGAAC (((.(((....))).))) | 54.1 | -30.9 |
| GAAAAGGGAAACCCTTTC ((((.((....)).)))) | 32.6 | -17 |

| Sequence | Tm [1] [°C] | folding enthalpy [2] [kcal/mol] |
| --- | --- | --- |
| GATTGCGAAAGCAATATC ((((((....)))..))) | 50.1 | -13.1 |
| GATCCTGGTTAGGATC ((((((....)))))) | 51.9 | -38 |
| GTGTTGAAAAACAC (((((....))))) | 49.9 | -26.3 |
| GCATGCGAAAGCACCTGC ((((((....)))..))) | 33 | -10.9 |
| GTTCACCGAAAGGTAAAC (((.(((....))).))) | 40.5 | -20.4 |
| CGCGTCCGGAAACGGGCG (((..(((....)))))) | 55.2 | -14 |
| GACCACGAAAGTGTAGTC ((((((....)))..))) | 41.1 | -18.6 |
| GAACTCGGAAACGAGTTC (((((((....))))))) | 67 | -40.9 |
| CGAGCGGAAACGCTATCG ((((((....)))..))) | 35.1 | -13.1 |
| GGACGCGAAAGCGGCTCC ((((((....)))..))) | 58 | -8.87 |
| GGGGATGGAAACGTTCCC (((.(.(....).).))) | 39 | -30 |
| GATCTCGTCGGAGATC ((((((....)))))) | 54.5 | -43.5 |
| GTAGAGGGAAACTTCTAC (((((.(....).))))) | 35 | -21.5 |
| GGTGAGCGAAAGCTGACC (((.(((....))).))) | 55 | -37.8 |
| GATCGATTAGTCGATC ((((((....)))))) | 53.2 | -54.5 |
| GTTGTCGAAAGACGAAC ((((((....))).))) | 39.8 | -17.9 |
| GCTAAGCGAAAGCTAGC (((.(((....)))))) | 56.1 | -31.8 |
| GAGTTCCGAAAGGACTC (((.(((....)))))) | 49.2 | -22.1 |
| CATCCGAAAGGATG (((((....))))) | 63.1 | -25.8 |
